target: T1, Sterol O-acyltransferase 1 (Rattus norvegicus, UniProt O70536); experiment: In vitro inhibitory concentration against […] derived from rat adrenals
T1 sequence (O70536 whole entry): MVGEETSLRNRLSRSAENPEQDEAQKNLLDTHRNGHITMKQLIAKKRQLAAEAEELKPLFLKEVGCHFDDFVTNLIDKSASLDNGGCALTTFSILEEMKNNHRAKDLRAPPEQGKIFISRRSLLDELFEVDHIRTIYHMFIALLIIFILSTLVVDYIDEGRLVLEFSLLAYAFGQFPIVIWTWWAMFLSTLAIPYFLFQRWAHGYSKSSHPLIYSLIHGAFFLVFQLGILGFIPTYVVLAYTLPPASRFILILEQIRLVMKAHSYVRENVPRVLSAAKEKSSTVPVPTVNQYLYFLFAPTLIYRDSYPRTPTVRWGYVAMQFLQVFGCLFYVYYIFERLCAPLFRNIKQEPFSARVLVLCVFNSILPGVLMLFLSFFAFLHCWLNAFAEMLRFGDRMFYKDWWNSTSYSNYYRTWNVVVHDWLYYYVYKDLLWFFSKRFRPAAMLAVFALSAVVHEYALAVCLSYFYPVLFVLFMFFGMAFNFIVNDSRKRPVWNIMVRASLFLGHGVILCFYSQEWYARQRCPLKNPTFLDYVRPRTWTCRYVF

For `CCCCCCCN(Cc1ccco1)C(=O)Nc1cc(C)c(C)cc1C`, the IC50 was 2.24 µM.

target: T2, Sterol O-acyltransferase 1 (Homo sapiens, UniProt P35610); experiment: In vitro inhibitory concentration against […] derived from smooth muscle cells from thoracic aorta of monkeys
T2 sequence (P35610 whole entry): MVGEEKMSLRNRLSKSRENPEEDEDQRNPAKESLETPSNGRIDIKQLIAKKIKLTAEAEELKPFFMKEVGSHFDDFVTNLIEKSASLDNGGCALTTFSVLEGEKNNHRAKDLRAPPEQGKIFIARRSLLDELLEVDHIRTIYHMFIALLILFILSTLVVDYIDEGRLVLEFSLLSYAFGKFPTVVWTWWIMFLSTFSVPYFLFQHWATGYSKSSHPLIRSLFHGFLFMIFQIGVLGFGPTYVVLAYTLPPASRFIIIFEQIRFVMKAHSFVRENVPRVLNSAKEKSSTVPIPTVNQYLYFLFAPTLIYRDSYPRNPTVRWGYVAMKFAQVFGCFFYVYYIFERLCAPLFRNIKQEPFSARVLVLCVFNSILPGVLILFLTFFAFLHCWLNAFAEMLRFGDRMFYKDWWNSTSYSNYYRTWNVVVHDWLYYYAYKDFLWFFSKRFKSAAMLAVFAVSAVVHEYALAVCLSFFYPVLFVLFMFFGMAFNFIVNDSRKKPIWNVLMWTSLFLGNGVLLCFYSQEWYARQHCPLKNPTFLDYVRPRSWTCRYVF

With `CCCCCCCN(Cc1ccco1)C(=O)Nc1cc(C)c(C)cc1C` the IC50 was 0.14 µM.

target: T2, Sterol O-acyltransferase 1; experiment: In vitro inhibitory concentration against ACAT derived from smooth muscle cells from thoracic aorta of monkeys
Method in brief: (§1)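 Aortic smooth-muscle cells from African green monkey thoracic aorta, grown 48 h in DMEM/10% FCS with LDL from hypercholesterolemic monkeys plus graded compound concentrations (methanol). Albumin-bound [14C]oleate then added for 2.5 h; cells trypsinized, Folch lipid extraction, [14C]cholesteryl esters isolated by TLC and counted by scintillation; IC50 derived.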

In order of rising IC50:
1. Cc1cc(C)c(NC(=O)N(Cc2ccccc2)Cc2ccccc2)cc1C  1.08 µM
2. CCCCN(C(=O)Nc1ccc(C)cc1C)c1ccccc1  26.9 µM

target: T2, Sterol O-acyltransferase 1; experiment: In vitro inhibitory concentration against acyl coenzyme A:cholesterol acyltransferase derived from smooth muscle cells from thoracic aorta of monkeys; method in brief: as §1

In order of falling IC50:
1. O=C(Nc1cccc(Cl)c1)N(Cc1ccccc1)Cc1ccccc1  39.9 µM
2. CCCCN(CCCC)C(=O)Nc1cccc(C)c1  24 µM
3. CC(C)(C)CCN(Cc1cccs1)C(=O)Nc1ccc(F)cc1F  17 µM
4. CCCCN(CCCC)C(=O)Nc1ccc(C)c(Cl)c1  12.8 µM
5. Cc1c(Cl)cccc1NC(=O)N(CCC(C)(C)C)Cc1cccs1  6.3 µM
6. CCCCN(Cc1ccccc1)C(=O)Nc1c(Cl)cc(Cl)cc1Cl  3.62 µM
7. CC(C)(C)CCN(Cc1cccs1)C(=O)Nc1c(Cl)cc(Cl)cc1Cl  2.62 µM
8. CCCCN(Cc1ccccc1)C(=O)Nc1ccc(C)cc1C  1.83 µM
